Source: ChEMBL document CHEMBL4229376, “Optimization of the pharmacokinetic properties of potent anti-trypanosomal triazine derivatives” (Eur J Med Chem, 2018)
Calls of active or inactive are those of the source. The rule behind the calls is not given here.

Legend:
[1] = Drug uptake in Swiss mouse blood at 50 mg/kg, po administered as single dose after 24 hrs by UPLC/MS/ESI analysis; assay type: ADME, organism-based; conditions: whole blood, read-out: Drug uptake
Procedure, shortened: (§1)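 Mice were given the compound orally as a single dose of either 25 or 50 mg/kg, one group per dose. Plasma concentrations were followed over time up to 24 h, and the pharmacokinetic parameters were derived from the concentration-time profile.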

[2] = tested on: Mus musculus; test: Apparent volume of distribution in Swiss mouse infected with Trypanosoma brucei brucei Squib 427 at 25 mg/kg, po administered as single dose after 24 hrs by UPLC/MS/ESI analysis; assay type: ADME, organism-based; conditions: in vivo
[3] = Drug metabolism in mouse liver microsomes assessed as UGT mediated compound […] by measuring parent compound remaining at 5 uM after 60 mins in presence of UDPGA by UPLC/MS/ESI analysis; assay type: ADME; conditions: 1 h
Procedure, shortened: (§2)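 Metabolic stability was run with mouse liver microsomal fraction (S9) and read as percent parent compound remaining over incubation time. Diclofenac served as the reference compound.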

[4] = Drug uptake in Swiss mouse blood at 25 mg/kg, po administered as single dose after 0.5 hrs by UPLC/MS/ESI analysis; assay type: ADME, organism-based; conditions: whole blood, read-out: Drug uptake; procedure, shortened: as §1
[5] = Tmax in Swiss mouse infected with Trypanosoma brucei brucei Squib 427 at 50 mg/kg, po bid for 5 days after 24 hrs by UPLC/MS/ESI analysis; assay type: ADME, organism-based; conditions: in vivo
[6] = Protein binding in 10% FBS in Trypanosoma brucei culture medium assessed as drug recovery at 2 uM after 6 hrs by equilibrium dialysis and LC-MS analysis; assay type: ADME, cell-free, Bos taurus, Serum; conditions: cattle, read-out: Drug recovery
[7] = tested on: Trypanosoma brucei brucei; test: Antitrypanosomal activity against Trypanosoma brucei brucei Squib 427 infected in Swiss mouse assessed as mean survival days at 25 mg/kg, po bid for 5 days; assay type: functional
Procedure, shortened: (§3)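 Acute mouse infection model with T. b. brucei. Dosing ran for 5 days after infection, orally or intraperitoneally, once or twice daily. Groups were 3 mice each, with vehicle-treated infected controls. The read-out was mean survival time in days, plus the number of survivors on day 14 post-infection.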

[8] = Protein binding in mouse plasma assessed as drug recovery at 2 uM after 6 hrs by equilibrium dialysis and LC-MS analysis; assay type: ADME, cell-free; conditions: read-out: Drug recovery
[9] = Cytotoxicity against human MRC5 SV2 cells after 72 hrs by resazurin dye-based fluorimetric analysis; assay type: cell-based; conditions: MRC-5 SV2, 72 h
[10] = Cmax in Swiss mouse at 25 mg/kg, po administered as single dose after 24 hrs by UPLC/MS/ESI analysis; assay type: ADME, organism-based; set-up: dose 25 mg/kg, route oral; conditions: in vivo
Procedure, shortened: (§4)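 Mice in groups received one oral dose of 25 or 50 mg/kg. Plasma concentrations were followed over time up to 24 h, and PK parameters including T1/2 were derived from the concentration–time profile.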

[11] = Drug metabolism in human liver microsomes assessed as UGT mediated compound […] by measuring parent compound remaining at 5 uM after 30 mins in presence of UDPGA by UPLC/MS/ESI analysis; assay type: ADME; conditions: read-out: Stability
[12] = Clearance in Swiss mouse infected with Trypanosoma brucei brucei Squib 427 at 50 mg/kg, po bid for 5 days after 24 hrs by UPLC/MS/ESI analysis; assay type: ADME, organism-based; conditions: in vivo
[13] = Tmax in Swiss mouse at 25 mg/kg, po administered as single dose after 24 hrs by UPLC/MS/ESI analysis; assay type: ADME, organism-based; conditions: in vivo; procedure, shortened: as §1
[14] = Drug metabolism in human liver microsomes assessed as CYP450 mediated compound […] by measuring parent compound remaining at 5 uM after 60 mins in presence of NADPH by UPLC/MS/ESI analysis; assay type: ADME; conditions: read-out: Stability
[15] = Half life in Swiss mouse infected with Trypanosoma brucei brucei Squib 427 at 50 mg/kg, po bid for 5 days after 24 hrs by UPLC/MS/ESI analysis; assay type: ADME, organism-based; conditions: in vivo
[16] = Drug metabolism in mouse liver microsomes assessed as UGT mediated compound […] by measuring parent compound remaining at 5 uM after 30 mins in presence of UDPGA by UPLC/MS/ESI analysis; assay type: ADME; conditions: 0.5 h; procedure, shortened: as §2
[17] = Drug level in Swiss mouse blood infected with Trypanosoma brucei brucei Squib 427 at 25 mg/kg, po bid for 5 days measured after 1 hr after last dose by UPLC/MS/ESI analysis; assay type: ADME, organism-based; conditions: whole blood, read-out: Drug uptake
[18] = tested on: Trypanosoma cruzi; test: Antitrypanosomal activity against nifurtimox-sensitive Trypanosoma cruzi Tulahuen CL2 infected in human MRC5 SV2 cells assessed as reduction in parasite burden after 168 hrs by CPRG and Nonidet based spectrophotometric analysis; assay type: functional, organism-based; conditions: Tulahuen CL2, MRC-5 SV2, 168 h
[19] = tested on: Trypanosoma brucei brucei; test: Antitrypanosomal activity against suramin-sensitive Trypanosoma brucei brucei Squib 427 after 72 hrs by resazurin dye-based fluorimetric analysis; assay type: functional, organism-based; conditions: Squib 427, 72 h
[20] = tested on: Trypanosoma brucei brucei; test: Antitrypanosomal activity against Trypanosoma brucei brucei Squib 427 infected in Swiss mouse assessed as mouse survival at 50 mg/kg, po bid for 5 days and measured on day 14 post infection; assay type: functional, organism-based
Procedure, shortened: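 Acute T. b. brucei mouse infection model. Dosing was PO or IP at 10–50 mg/kg, once (SID) or twice (BID) daily for 5 days after infection, with 3 mice per group. […] Read-outs were mean survival time and survivors on day 14 post infection.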

[21] = Drug level in Swiss mouse blood infected with Trypanosoma brucei brucei Squib 427 at 25 mg/kg, po bid for 5 days measured after 4 hrs after last dose by UPLC/MS/ESI analysis; assay type: ADME, organism-based; conditions: whole blood, read-out: Drug uptake
[22] = tested on: Trypanosoma brucei brucei; test: Antitrypanosomal activity against Trypanosoma brucei brucei Squib 427 infected in Swiss mouse assessed as mean survival days at 50 mg/kg, po administered as single dose for 5 days; assay type: functional; procedure, shortened: as §3
[23] = Drug uptake in Swiss mouse blood at 50 mg/kg, po administered as single dose after 0.25 hrs by UPLC/MS/ESI analysis; assay type: ADME, organism-based; conditions: whole blood, read-out: Drug uptake; procedure, shortened: as §1
[24] = Drug uptake in Swiss mouse blood at 25 mg/kg, po administered as single dose after 1 hr by UPLC/MS/ESI analysis; assay type: ADME, organism-based; conditions: whole blood, read-out: Drug uptake; procedure, shortened: as §1
[25] = Drug level in Swiss mouse blood infected with Trypanosoma brucei brucei Squib 427 at 50 mg/kg, po bid for 5 days measured after 4 hrs after last dose by UPLC/MS/ESI analysis; assay type: ADME, organism-based; conditions: whole blood, read-out: Drug uptake
[26] = Clearance in Swiss mouse at 25 mg/kg, po administered as single dose after 24 hrs by UPLC/MS/ESI analysis; assay type: ADME, organism-based; conditions: in vivo; procedure, shortened: as §4
[27] = Drug metabolism in human liver microsomes assessed as UGT mediated compound […] by measuring parent compound remaining at 5 uM after 60 mins in presence of UDPGA by UPLC/MS/ESI analysis; assay type: ADME; conditions: read-out: Stability
[28] = Protein binding in mouse plasma assessed as drug recovery at 10 uM after 6 hrs by equilibrium dialysis and LC-MS analysis; assay type: ADME, cell-free; conditions: read-out: Drug recovery
[29] = Protein binding in 10% FBS in Trypanosoma brucei culture medium assessed as drug recovery at 10 uM after 6 hrs by equilibrium dialysis and LC-MS analysis; assay type: ADME, cell-free, Bos taurus, Serum; conditions: cattle, read-out: Drug recovery
[30] = Half life in Swiss mouse at 25 mg/kg, po administered as single dose after 24 hrs by UPLC/MS/ESI analysis; assay type: ADME, organism-based; conditions: in vivo; procedure, shortened: as §1
[31] = Drug metabolism in mouse liver microsomes assessed as CYP450 mediated compound […] by measuring parent compound remaining at 5 uM after 60 mins in presence of NADPH by UPLC/MS/ESI analysis; assay type: ADME; conditions: read-out: Stability
[32] = Ratio of Cmax in Swiss mouse at 50 mg/kg, po administered as single dose after 24 hrs by LC-MS analysis to IC50 for antitrypanosomal activity against suramin-sensitive Trypanosoma brucei brucei Squib 427 after 72 hrs by resazurin dye-based fluorimetric analysis; assay type: ADME, organism-based; conditions: in vivo

With `Nc1nc(Nc2ccc(F)cc2)nc(Oc2ccc(F)cc2)n1` the concentration at 24 h [1] was 150 ng/mL, the Vz [2] was 13 L and the Stability [3] was 101%. The concentration at 0.5 h [4] was 842 ng/mL, the Tmax [5] was 1.3 h and the recovery at 6 h, 2 µM [6] was 96.1%. It also gave an MST [7] of 6 days, a recovery at 6 h, 2 µM [8] of 90.2% and an IC50 [9] greater than 64 µM. The Cmax [10] was 1180 ng/mL, the remaining at 0.5 h, 5 µM [11] was 97% and the CL/F [12] was 89.9 mL/min. For the same molecule, the Tmax [13] was 2.3 h, the remaining at 1 h, 5 µM [14] was 65% and the half-life [15] was 1.33 h. The Stability [16] was 103%, the concentration at 1 h [17] was 2410 ng/mL and the IC50 [18] was greater than 64 µM. For the same molecule, the IC50 [19] was 0.6 µM, the Activity [20] was “inactive” and the concentration at 4 h [21] was 204 ng/mL. The MST [22] was 7 days, the concentration at 0.25 h [23] was 1320 ng/mL and the concentration at 1 h [24] was 1180 ng/mL. It also gave a concentration at 4 h [25] of 800 ng/mL, a CL/F [26] of 70.1 mL/min and a remaining at 1 h, 5 µM [27] of 96%. It also gave a recovery at 6 h, 10 µM [28] of 75.4%, a recovery at 6 h, 10 µM [29] of 71.1% and a half-life [30] of 4.14 h. For the same molecule, the remaining at 1 h, 5 µM [31] was 74% and the Ratio [32] was 10.
